From ChEMBL document CHEMBL2021777 (J Med Chem, 2012)

Columns and labels:
[1] = target: Cytochrome P450 2D6 (Homo sapiens, UniProt P10635); assay: Inhibition of CYP2D6 up to 10 uM; assay type: ADME
Method in brief: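 Percent inhibition of CYP isoforms (CYP1A, CYP2C9, CYP2C19, CYP2D6, CYP3A; CYP1A2 reported) with test compound at concentrations up to 10 μM.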

[2] = target: T1, Alpha-2C adrenergic receptor (Homo sapiens) (UniProt P18825); assay: Displacement of [3H]Clonidine from alpha2C adrenergic receptor at 10 uM
T1 sequence (whole entry): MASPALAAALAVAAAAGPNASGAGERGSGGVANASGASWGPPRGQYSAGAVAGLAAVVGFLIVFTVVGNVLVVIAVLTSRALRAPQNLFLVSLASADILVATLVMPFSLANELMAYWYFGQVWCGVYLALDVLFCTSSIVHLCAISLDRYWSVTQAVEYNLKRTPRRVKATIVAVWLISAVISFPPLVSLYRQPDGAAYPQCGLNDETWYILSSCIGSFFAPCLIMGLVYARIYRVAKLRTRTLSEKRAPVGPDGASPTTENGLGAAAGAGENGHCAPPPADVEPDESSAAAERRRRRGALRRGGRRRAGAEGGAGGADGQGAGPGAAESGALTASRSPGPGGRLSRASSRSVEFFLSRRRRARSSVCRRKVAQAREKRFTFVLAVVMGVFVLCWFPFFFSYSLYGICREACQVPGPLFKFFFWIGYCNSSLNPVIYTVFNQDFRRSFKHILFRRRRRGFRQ

[3] = target: Mu-type opioid receptor (Homo sapiens) (UniProt P35372); assay: Displacement of [3H]DAMGO from mu opioid receptor at 10 uM
[4] = target: Neuronal acetylcholine receptor; alpha2/beta4 (Rattus norvegicus, UniProt P12389+P12392); assay: Displacement of [3H] epibatidine from rat alpha2beta4 nAChR by beta scintillation counting; assay type: protein-complex assay
[5] = target: T2, Neuronal acetylcholine receptor; alpha4/beta2 (Homo sapiens, UniProt P17787+P43681); assay: Agonist activity at human alpha4beta2 nAChR expressed in SH-EP1 cells assessed as 86Rb+ ion efflux after 9.5 mins by flip-plate technique; assay type: functional, cell-based
Method in brief: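 SH-EP1 human epithelial cells stably transfected with separate human α4 and β2 subunit cDNAs express a mixed population of high-sensitivity (2:3 α4:β2) and low-sensitivity (3:2) α4β2-nAChRs. Cells were kept at low passage (1−26 from frozen stocks). Function was read as 86Rb+ ion flux.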

[6] = target: T3, 5-hydroxytryptamine receptor 3A (Homo sapiens) (UniProt P46098); assay: Displacement of [3H]LY278584 from 5-HT3 at 10 uM
T3 sequence (whole entry): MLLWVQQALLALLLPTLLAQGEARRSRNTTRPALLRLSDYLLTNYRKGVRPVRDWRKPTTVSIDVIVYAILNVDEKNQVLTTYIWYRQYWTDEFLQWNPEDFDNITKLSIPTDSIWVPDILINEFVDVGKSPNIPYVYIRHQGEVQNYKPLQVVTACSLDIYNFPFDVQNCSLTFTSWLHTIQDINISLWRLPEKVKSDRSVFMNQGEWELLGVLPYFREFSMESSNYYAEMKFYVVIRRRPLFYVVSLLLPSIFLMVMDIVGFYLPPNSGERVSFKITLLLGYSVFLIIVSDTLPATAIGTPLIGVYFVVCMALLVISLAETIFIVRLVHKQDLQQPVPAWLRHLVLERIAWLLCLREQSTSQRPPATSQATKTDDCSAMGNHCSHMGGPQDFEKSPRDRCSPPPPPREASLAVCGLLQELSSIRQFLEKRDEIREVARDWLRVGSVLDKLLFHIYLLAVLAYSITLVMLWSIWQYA

[7] = target: T2, Neuronal acetylcholine receptor; alpha4/beta2; assay: Partial agonist activity at human high sensitive alpha4beta2 nAChR expressed in SH-EP1 cells assessed as 86Rb+ ion efflux by flip-plate technique relative to sazetidine-A; assay type: functional, cell-based
Method in brief: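 86Rb+ ion flux in SH-EP1 cells stably transfected with separate human α4 and β2 subunit cDNAs, expressing a mixture of high- and low-sensitivity α4β2 nAChRs. Cells kept at low passage (1−26). Efficacy at the HS form extrapolated relative to a reference agonist defined as a 100% full agonist.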

[8] = Metabolic stability in human liver microsomes assessed as compound remaining at 1 uM after 1 hr; assay type: ADME, Microsome; conditions: read-out: Stability
Method in brief: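 Compound at 1 μM incubated for 1 h with human or mouse liver microsomes; percent of parent remaining unchanged.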

[9] = target: T4, D(4) dopamine receptor (Homo sapiens) (UniProt P21917); assay: Displacement of [3H]N-methylspiperone from D4 at 10 uM
T4 sequence (whole entry): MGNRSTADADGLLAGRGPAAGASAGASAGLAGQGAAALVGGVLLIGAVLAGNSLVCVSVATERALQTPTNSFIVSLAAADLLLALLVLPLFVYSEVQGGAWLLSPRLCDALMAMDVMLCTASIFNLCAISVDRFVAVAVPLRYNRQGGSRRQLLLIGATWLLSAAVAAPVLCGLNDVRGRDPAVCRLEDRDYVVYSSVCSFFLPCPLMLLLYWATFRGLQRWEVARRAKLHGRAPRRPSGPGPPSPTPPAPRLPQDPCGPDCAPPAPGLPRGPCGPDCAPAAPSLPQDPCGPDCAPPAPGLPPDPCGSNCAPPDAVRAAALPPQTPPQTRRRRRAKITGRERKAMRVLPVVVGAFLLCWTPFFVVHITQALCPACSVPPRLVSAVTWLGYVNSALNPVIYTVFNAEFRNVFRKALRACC

[10] = target: T2, Neuronal acetylcholine receptor; alpha4/beta2; assay: Agonist activity at human high sensitive and low sensitive alpha4beta2 nAChR expressed in SH-EP1 cells assessed as 86Rb+ ion efflux by flip-plate technique relative to sazetidine-A; assay type: functional, cell-based
Method in brief: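 SH-EP1-hα4β2 cells (stably transfected human α4 and β2, low passage 1−26) express mixed high- and low-sensitivity α4β2-nAChRs. Efficacy was measured by 86Rb+ flux on this mixed population. High-sensitivity efficacy was extrapolated by defining a reference agonist as 100% full agonist at the HS receptor.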

[11] = target: D(2) dopamine receptor (Homo sapiens) (UniProt P14416); assay: Displacement of [3H]N-methylspiperone from D2 at 10 uM
[12] = target: D(3) dopamine receptor (Homo sapiens) (UniProt P35462); assay: Displacement of [3H]N-methylspiperone from D3 at 10 uM
[13] = target: Beta-2 adrenergic receptor (Homo sapiens) (UniProt P07550); assay: Displacement of [125I]Iodopindolol from beta2 adrenergic receptor at 10 uM
[14] = target: Delta-type opioid receptor (Homo sapiens) (UniProt P41143); assay: Displacement of [3H]DADLE from delta opioid receptor at 10 uM
[15] = target: Neuronal acetylcholine receptor; alpha2/beta2 (Rattus norvegicus, UniProt P12389+P12390); assay: Displacement of [3H] epibatidine from rat alpha2beta2 nAChR by beta scintillation counting; assay type: protein-complex assay
[16] = target: 5-hydroxytryptamine receptor 1B (Homo sapiens) (UniProt P28222); assay: Displacement of [3H][…] from 5-HT1B at 10 uM
[17] = target: Muscarinic acetylcholine receptor M3 (Homo sapiens) (UniProt P20309); assay: Displacement of [3H]QNB from M3 receptor at 10 uM
Muscarinic acetylcholine receptor M3 (Homo sapiens), sequence (P20309 whole entry, looked up): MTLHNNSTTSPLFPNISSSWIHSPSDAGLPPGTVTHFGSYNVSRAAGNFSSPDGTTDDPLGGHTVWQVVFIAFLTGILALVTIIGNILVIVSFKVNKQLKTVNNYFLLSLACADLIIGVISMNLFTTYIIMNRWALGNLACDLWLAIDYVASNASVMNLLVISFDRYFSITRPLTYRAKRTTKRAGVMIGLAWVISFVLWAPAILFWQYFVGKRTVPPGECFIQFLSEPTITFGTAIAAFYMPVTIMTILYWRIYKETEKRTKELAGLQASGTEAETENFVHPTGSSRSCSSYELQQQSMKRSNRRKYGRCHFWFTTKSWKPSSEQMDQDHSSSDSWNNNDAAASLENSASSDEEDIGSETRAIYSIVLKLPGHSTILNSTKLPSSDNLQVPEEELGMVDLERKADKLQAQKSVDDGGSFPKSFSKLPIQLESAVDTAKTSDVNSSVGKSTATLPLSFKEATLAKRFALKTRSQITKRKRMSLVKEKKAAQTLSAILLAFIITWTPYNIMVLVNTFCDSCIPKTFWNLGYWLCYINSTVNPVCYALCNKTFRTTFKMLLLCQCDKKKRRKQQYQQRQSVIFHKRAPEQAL

Mu-type opioid receptor (Homo sapiens), sequence (P35372 whole entry): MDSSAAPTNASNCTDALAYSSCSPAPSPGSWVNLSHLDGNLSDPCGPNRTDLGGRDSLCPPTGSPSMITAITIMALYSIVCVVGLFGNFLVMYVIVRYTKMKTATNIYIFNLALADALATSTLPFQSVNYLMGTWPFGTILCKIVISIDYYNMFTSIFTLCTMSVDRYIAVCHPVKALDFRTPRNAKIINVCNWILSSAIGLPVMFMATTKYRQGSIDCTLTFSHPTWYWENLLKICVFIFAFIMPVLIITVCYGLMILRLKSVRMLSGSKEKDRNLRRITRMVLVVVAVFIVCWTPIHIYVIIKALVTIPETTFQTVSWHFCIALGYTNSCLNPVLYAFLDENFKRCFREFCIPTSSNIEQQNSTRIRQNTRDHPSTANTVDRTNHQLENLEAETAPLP
Beta-2 adrenergic receptor (Homo sapiens), sequence (P07550 whole entry, looked up): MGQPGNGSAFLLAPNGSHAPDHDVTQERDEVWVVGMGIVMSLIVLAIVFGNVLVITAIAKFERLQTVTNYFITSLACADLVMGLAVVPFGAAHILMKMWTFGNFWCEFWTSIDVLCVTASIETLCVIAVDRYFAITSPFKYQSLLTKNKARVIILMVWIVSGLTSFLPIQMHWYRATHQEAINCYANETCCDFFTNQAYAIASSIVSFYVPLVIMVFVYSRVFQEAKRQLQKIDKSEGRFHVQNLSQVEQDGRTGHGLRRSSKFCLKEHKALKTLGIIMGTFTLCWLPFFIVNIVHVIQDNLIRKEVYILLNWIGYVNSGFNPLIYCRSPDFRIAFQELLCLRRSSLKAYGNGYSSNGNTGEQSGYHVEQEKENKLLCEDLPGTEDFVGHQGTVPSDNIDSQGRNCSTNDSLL
Delta-type opioid receptor (Homo sapiens), sequence (P41143 whole entry): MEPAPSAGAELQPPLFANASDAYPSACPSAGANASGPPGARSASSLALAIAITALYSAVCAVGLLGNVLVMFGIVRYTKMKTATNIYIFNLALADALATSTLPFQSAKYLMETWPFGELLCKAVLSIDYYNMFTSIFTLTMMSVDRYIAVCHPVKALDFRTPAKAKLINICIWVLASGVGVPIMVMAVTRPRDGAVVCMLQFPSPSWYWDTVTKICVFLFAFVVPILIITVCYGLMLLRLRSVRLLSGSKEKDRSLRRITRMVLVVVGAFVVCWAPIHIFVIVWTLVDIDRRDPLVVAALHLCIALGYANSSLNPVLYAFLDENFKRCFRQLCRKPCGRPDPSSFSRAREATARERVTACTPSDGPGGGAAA
5-hydroxytryptamine receptor 1B (Homo sapiens), sequence (P28222 whole entry): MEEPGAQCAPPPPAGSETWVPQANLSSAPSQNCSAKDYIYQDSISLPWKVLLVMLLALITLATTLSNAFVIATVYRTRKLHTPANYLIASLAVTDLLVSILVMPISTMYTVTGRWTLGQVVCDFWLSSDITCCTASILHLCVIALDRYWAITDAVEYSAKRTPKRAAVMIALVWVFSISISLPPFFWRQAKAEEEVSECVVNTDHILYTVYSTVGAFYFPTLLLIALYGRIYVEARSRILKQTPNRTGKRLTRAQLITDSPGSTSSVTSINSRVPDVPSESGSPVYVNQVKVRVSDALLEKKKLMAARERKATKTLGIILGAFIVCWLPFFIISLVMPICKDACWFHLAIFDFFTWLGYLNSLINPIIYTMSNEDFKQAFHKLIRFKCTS
D(2) dopamine receptor (Homo sapiens), sequence (P14416 whole entry): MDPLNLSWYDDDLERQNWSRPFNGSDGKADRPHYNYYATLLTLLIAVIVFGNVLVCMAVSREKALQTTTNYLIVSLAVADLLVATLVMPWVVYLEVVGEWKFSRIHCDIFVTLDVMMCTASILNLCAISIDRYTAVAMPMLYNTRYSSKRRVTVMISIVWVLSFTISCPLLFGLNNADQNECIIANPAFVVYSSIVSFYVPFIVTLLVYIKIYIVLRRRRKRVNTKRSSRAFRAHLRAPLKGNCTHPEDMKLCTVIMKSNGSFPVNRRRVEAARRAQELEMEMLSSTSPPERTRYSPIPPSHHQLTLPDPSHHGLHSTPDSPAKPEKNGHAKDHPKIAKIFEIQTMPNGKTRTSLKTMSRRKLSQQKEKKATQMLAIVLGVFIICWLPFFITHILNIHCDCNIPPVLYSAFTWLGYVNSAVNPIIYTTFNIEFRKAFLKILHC
T2 sequence (P17787 whole entry): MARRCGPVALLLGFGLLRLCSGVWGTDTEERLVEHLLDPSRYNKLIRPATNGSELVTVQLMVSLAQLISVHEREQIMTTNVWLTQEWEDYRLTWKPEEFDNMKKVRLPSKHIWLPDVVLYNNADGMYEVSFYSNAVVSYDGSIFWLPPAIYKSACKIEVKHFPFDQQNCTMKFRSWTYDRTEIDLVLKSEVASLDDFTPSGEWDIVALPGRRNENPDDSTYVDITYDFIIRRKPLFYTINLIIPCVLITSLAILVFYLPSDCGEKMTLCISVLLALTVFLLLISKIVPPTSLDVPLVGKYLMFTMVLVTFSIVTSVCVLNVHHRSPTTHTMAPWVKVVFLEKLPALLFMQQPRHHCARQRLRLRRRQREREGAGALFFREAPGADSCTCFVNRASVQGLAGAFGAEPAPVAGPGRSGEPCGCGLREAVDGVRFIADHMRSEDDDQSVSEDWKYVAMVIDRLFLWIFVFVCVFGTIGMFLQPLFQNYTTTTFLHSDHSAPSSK
T2 sequence (P43681 whole entry): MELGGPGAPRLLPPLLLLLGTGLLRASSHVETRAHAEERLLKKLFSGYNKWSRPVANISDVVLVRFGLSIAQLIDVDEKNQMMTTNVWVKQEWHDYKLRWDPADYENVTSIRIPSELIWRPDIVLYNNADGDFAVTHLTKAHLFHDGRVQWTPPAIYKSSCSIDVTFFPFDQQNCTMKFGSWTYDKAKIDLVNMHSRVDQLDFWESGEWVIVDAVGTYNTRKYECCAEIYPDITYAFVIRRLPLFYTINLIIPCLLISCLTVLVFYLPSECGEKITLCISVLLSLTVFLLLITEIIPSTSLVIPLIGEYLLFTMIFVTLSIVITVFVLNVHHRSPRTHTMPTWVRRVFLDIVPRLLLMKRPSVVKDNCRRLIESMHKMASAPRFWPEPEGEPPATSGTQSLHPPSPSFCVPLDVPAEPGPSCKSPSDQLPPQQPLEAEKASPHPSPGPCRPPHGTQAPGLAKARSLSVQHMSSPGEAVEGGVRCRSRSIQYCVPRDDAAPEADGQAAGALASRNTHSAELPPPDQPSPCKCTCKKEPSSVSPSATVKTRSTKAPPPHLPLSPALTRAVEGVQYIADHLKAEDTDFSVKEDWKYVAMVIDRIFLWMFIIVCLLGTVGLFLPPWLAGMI
Cytochrome P450 2D6, sequence (P10635 whole entry, canonical isoform): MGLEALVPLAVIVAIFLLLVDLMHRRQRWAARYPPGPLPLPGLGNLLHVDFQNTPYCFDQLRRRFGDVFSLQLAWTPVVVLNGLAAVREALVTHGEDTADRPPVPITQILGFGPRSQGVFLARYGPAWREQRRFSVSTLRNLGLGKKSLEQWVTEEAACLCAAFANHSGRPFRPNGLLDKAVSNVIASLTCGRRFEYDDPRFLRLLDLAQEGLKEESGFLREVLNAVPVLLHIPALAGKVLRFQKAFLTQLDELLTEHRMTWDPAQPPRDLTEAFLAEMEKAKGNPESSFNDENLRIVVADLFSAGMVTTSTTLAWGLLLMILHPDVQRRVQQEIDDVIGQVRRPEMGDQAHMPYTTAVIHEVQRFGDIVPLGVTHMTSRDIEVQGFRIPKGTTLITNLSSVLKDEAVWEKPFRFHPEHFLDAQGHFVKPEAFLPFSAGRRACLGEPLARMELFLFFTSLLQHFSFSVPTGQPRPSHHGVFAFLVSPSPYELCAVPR
D(3) dopamine receptor (Homo sapiens), sequence (P35462 whole entry): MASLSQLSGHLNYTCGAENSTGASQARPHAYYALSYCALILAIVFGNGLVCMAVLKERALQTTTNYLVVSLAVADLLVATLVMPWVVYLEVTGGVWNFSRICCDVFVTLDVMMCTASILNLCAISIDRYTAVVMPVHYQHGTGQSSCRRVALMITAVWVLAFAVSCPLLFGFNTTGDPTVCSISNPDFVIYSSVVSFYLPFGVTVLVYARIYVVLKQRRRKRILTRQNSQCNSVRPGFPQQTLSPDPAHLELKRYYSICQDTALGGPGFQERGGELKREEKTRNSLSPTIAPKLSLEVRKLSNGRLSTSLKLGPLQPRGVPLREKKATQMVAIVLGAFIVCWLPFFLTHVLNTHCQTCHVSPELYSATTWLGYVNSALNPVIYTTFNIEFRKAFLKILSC

| Structure (SMILES) | inhibition (INH) [1] | inhibition [2] [%] | inhibition [3] [%] | Ki [4] [nM] | EC50 [5] [nM] | inhibition [6] [%] | Efficacy [7] [%] | remaining at 1 h, 1 µM [8] [%] | inhibition [9] [%] | Efficacy [10] [%] | inhibition [11] [%] | inhibition [12] [%] | inhibition [13] [%] | inhibition [14] [%] | Ki [15] [nM] | inhibition [16] [%] | inhibition [17] [%] |
| --- | --- | --- | --- | --- | --- | --- | --- | --- | --- | --- | --- | --- | --- | --- | --- | --- | --- |
| CNC(=O)OCC[C@H]1C[C@@H]1c1cncc(OC[C@@H]2CCN2)c1 | <= 25% | 42 | 37.3 | 1890 | 15.7 | 23.5 | 77 | 98 | 17 | 17 | 0.7 | 12.3 | 22.1 | -4.4 | 0.3 | -2.6 | 30.2 |
| OCC[C@H]1C[C@@H]1c1cncc(OC[C@@H]2CCN2)c1 | <= 25% | 17.6 | 0.4 | 249 | 10.2 | 38.3 | 92 | 80 | 8.3 | 21 | -7.4 | 66.2 | -4.5 | 0.8 | 0.1 | 9.3 | 0 |
| COCC[C@H]1C[C@@H]1c1cncc(OC[C@@H]2CCN2)c1 | <= 25% | 30.6 | -5.6 | 236 | 17.5 | 42.4 | 60 | 84 | 15.8 | 6 | -1.8 | 84.5 | 3 | -4.2 | 0.1 | -1.8 | 9.6 |
